Consider 1 compound from ChEMBL document CHEMBL3232922, “Discovery and SAR of 6-alkyl-2,4-diaminopyrimidines as histamine H₄ receptor antagonists” (J Med Chem, 2014).

SMILES strings stand for the structures.

Series [1] in a line: AUC in Sprague-Dawley rat at 50 mg/kg, po. To be noted: plasma. Type of series: ADME, organism-based. Further details: dose 50 mg/kg, route oral.
Series [2] can be described thus: Half life in Balb/c mouse at 20 mg/kg, po. Type of series: ADME, organism-based. Also on record: dose 20 mg/kg, route oral. To be noted: in vivo.
Series [3] can be described thus: Half life in beagle dog at 2 mg/kg, iv. The following applies: in vivo. Type of series: ADME, organism-based, Canis lupus familiaris. Further details: dose 2 mg/kg, route intravenous.
Series [4] is described as follows: Oral bioavailability in Sprague-Dawley rat at 50 mg/kg. Type of series: ADME, organism-based. To be noted: in vivo.
Series [5] can be described thus: Ratio of drug level in liver to plasma in mouse at 5 mg/kg, po administered as single dose […] by LC-MS/MS analysis. Type of series: ADME, organism-based. Also on record: dose 5 mg/kg, route oral.
A short description of series [6]: Ratio of drug level in kidney to plasma in mouse at 5 mg/kg, po administered as single dose […] by LC-MS/MS analysis. Type of series: ADME, organism-based. Also on record: dose 5 mg/kg, route oral.
Another series addresses T1, Histamine H4 receptor (Mus musculus, UniProt Q91ZY2).
T1 sequence (Q91ZY2 whole entry): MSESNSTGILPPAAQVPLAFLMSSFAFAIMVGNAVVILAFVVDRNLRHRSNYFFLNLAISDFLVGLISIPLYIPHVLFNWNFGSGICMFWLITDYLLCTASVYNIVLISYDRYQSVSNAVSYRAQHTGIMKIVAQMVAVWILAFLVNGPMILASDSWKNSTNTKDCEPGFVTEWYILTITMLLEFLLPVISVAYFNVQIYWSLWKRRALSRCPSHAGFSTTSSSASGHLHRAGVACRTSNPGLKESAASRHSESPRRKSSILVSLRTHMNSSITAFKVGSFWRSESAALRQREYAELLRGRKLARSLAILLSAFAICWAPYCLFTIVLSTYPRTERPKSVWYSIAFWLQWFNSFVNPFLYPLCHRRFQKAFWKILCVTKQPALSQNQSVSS
In words: Displacement of [3H]histamine from mouse histamine H4 receptor expressed in SK-N-MC cells after 45 mins by competition binding analysis. Type of series: cell-based. The procedure, abridged: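 Transfected cells expressing the H4 receptor, competition against [3H]histamine. Ki is the geometric mean of at least three independent determinations (each in triplicate), calculated by the Cheng–Prusoff equation.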
On the technique in general: In a radioligand displacement assay an active substance lowers the binding of a labelled ligand.

Series [7] is described as follows: Permeability from basolateral to apical side in human Caco cells. Type of series: ADME, cell-based. The following applies: Caco-2, read-out: permeability. In general terms: Caco-2 cells form a polarised layer with tight junctions and transporters.
The nature of series [8]: Fraction unbound in rat plasma. Type of series: ADME, cell-free.
Series [9] in a line: Half life in rat at 2 mg/kg, iv. Type of series: ADME, organism-based. Further details: dose 2 mg/kg, route intravenous. The following applies: in vivo.
Series [10] in a line: Half life in monkey liver microsomes. To be noted: rhesus monkey. Type of series: ADME, Macaca mulatta.
Series [11] is described as follows: Tmax in Balb/c mouse at 20 mg/kg, po. Type of series: ADME, organism-based. Further details: dose 20 mg/kg, route oral. The following applies: in vivo.
Series [12] can be described thus: Cmax in Balb/c mouse at 5 mg/kg, po. Type of series: ADME, organism-based. Further details: dose 5 mg/kg, route oral. The following applies: in vivo.
Series [13] in a line: Cmax in Sprague-Dawley rat at 10 mg/kg, po. Type of series: ADME, organism-based. Further details: dose 10 mg/kg, route oral. The following applies: in vivo.
Series [14] is described as follows: Cmax in Sprague-Dawley rat at 50 mg/kg, po. Type of series: ADME, organism-based. To be noted: in vivo. Also on record: dose 50 mg/kg, route oral.

On to `CC(C)c1cc(N2CC[C@@H](N)C2)nc(N)n1` [JNJ-39758979], for which, in [1], the AUC (commonly concentration integrated over time) was 13.4 µM·h. Further, the half-life (usually the time needed for the level to fall by half in the phase considered) in series [2] was 4.7 h; in series [3], 10.2 h; in series [9], 2.1 h; in series [10], over 2 h. In [4], the bioavailability (usually the share of a dose that reaches the circulation, judged against a reference dose that is usually intravenous) came to 38%. For the same compound, the Kp in series [5] and in [6] was 23.2 each time. Affinity on Histamine H4 receptor was put at a Ki of 5.3 nM. The Papp B→A in series [7] was determined as 22 ×10⁻⁶ cm/s. Further, the fraction unbound (as a rule, free concentration divided by total concentration) in series [8] came to 0.83. Further, in [11], the Tmax (as a rule, the time from dosing to the highest level) was 0.5 h. Further, the results for the Cmax in series [12], in series [13] and in [14] were 790 nM, 260 nM and 1250 nM, respectively.
